Our source for the inhibition and Activity values is ChEMBL document CHEMBL1240335, “Integrating high-content screening and ligand-target prediction to identify mechanism of action” (Nat Chem Biol, 2008).

Holding throughout (assay type): functional, cell-based
For assay [1], the system named is HeLa. In words: Inhibition of mitosis in human HeLa cells by imaging analysis. In a few lines: (§1)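 HeLa cells (2,000 per well, DMEM with 10% FBS) were plated overnight, then treated with compound at 10 μM final for 20 h at 37 °C, in duplicate. Cells were pulsed 40 min with 500 nM EdU and fixed in 3.7% paraformaldehyde. Replication was read by rhodamine-azide click labelling, mitosis by anti-phosphohistone H3 Ser10/Cy5, and DNA by Hoechst. Automated 10× imaging scored ≥500 cells per well.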

Assay [2] concerns HeLa. As to the kind of experiment: Cytotoxicity against human HeLa cells assessed as inhibition of DNA replication by imaging analysis. The gist of the method:
as §1

The subject of assay [3] is HeLa. In words: Induction of cell cycle arrest in human HeLa cells assessed as accumulation at G1 arrest at 10 uM after 20 hrs by Hoescht 33342 staining. In a few lines:
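HeLa cells plated at 2,000 per well in DMEM with 10% FBS and penicillin/streptomycin, grown overnight, then treated at a final 10 μM (diluted from 10 mM DMSO stock) for 20 h at 37 °C in duplicate. Pulsed 40 min with 500 nM EdU, fixed in 3.7% paraformaldehyde, stained with Hoechst 33342, anti-phosphoH3 Ser10 and rhodamine-azide. Imaged by automated microscopy at 10×; ≥500 cells scored per well.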

SMILES strings stand for the structures. Active and inactive are the calls of the source. The calls are words filed in the database; no cut-off is given here.

As to `CC(=O)[C@H]1CC[C@H]2[C@@H]3CCC4=CC(=O)CC[C@]4(C)[C@H]3CC[C@]12C`, the inhibition entry in assay [1] and in assay [2] was “Active” throughout.
With `C[C@H]1O[C@@H](O[C@H]2[C@@H](O)C[C@H](O[C@H]3[C@@H](O)C[C@H](O[C@H]4CC[C@@]5(C)[C@H](CC[C@@H]6[C@@H]5C[C@@H](O)[C@]5(C)[C@@H](C7=CC(=O)OC7)CC[C@]65O)C4)O[C@@H]3C)O[C@@H]2C)C[C@H](O)[C@@H]1O`, the inhibition entry in assay [1] and in assay [2] was “Active” throughout.
For `CCC(=O)O[C@]1(C(=O)CCl)[C@@H](C)C[C@H]2[C@@H]3CCC4=CC(=O)C=C[C@]4(C)[C@@]3(F)[C@@H](O)C[C@@]21C`, the inhibition result in assay [1] and in assay [2] was “Active” in each case.
For `CCCCCC[C@H]1CC[C@@](O)([C@@](C)(O)C(=O)N[C@@H]2C(=O)N3NCCC[C@@H]3C(=O)N(O)[C@@H](COC)C(=O)NCC(=O)N3NCCC[C@H]3C(=O)N(O)[C@H](C)C(=O)O[C@H]2C)OC1C` (some centres undefined), the outcome in assay [3] was Active.
With `C[C@@H]1C[C@@H]([C@H](O)CC2CC(=O)NC(=O)C2)C(=O)[C@@H](C)C1`, the inhibition result in assay [1] and in assay [2] was “Active” each time.
Regarding `CC(C)[C@H]1CC[C@@](O)(CCl)[C@H]2C(=O)OCC(C(=O)O)=C[C@H]12`, the outcome in assay [3] was Active.
As to `CC[C@H]1CN2CCc3cc(OC)c(OC)cc3[C@@H]2C[C@@H]1C[C@H]1NCCc2cc(OC)c(OC)cc21`, the inhibition entry in assay [1] and in assay [2] was “Active” throughout.
`C[C@]12CC[C@H](O)C[C@H]1CC[C@@H]1[C@@H]2CC[C@]2(C)[C@@H](C3=CC(=O)OC3)CC[C@]12O`: the inhibition entry in assay [1] and in assay [2] was “Active” in each case.
On to `C[C@@H]1C[C@H]2[C@@H]3CCC4=CC(=O)C=C[C@]4(C)[C@@]3(F)[C@@H](O)C[C@]2(C)[C@@]1(O)C(=O)CO`, for which the inhibition entry in assay [1] and in assay [2] was “Active” each time.
With `COC[C@H]1C(=O)NCC(=O)N2NCCC[C@H]2C(=O)N(O)[C@H](C)C(=O)O[C@@H](C(C)C)[C@H](NC(=O)[C@](C)(O)[C@]2(O)CC[C@@H](CC(C)C)[C@H](C)O2)C(=O)N2NCCC[C@@H]2C(=O)N1O`, the outcome in assay [3] was Active.
For `CC1=C2O[C@]3(O)C=C2C(=C(O)C1=O)[C@@H]1O[C@H](CC[C@H](C)/C=C(\C)C[C@@H](C)C[C@@H]3C)[C@H](C)[C@H](O)[C@H]1C`, the outcome in assay [3] was Active.
Consider `C[C@@H]1O[C@@H](O[C@H]2C[C@@H](O)[C@]3(CO)[C@H]4[C@H](O)C[C@]5(C)[C@@H](C6=CC(=O)OC6)CC[C@]5(O)[C@@H]4CC[C@]3(O)C2)[C@H](O)[C@H](O)[C@H]1O`, for which the inhibition result in assay [1] and in assay [2] was “Active” in each case.
As for `C#C[C@]1(O)CC[C@H]2[C@@H]3CCC4=Cc5oncc5C[C@]4(C)[C@H]3CC[C@@]21C`, the inhibition entry in assay [1] and in assay [2] was “Active” each time.
Turning to `C[C@]12C=CC(=O)C=C1CC[C@H]1[C@@H]3C[C@@H](O)[C@](O)(C(=O)CO)[C@@]3(C)C[C@H](O)[C@@]12F`, the inhibition result in assay [1] and in assay [2] was “Active” each time.
